Data on 22 molecules can be found in ChEMBL document CHEMBL1153423, “Identification and characterization of small molecule inhibitors of a class I histone deacetylase from Plasmodium falciparum” (J Med Chem, 2009).

The chains are these.
B1: Histone deacetylase (Plasmodium falciparum), Q9XYC7 (protein)
chain: MSNRKKVAYFHDPDIGSYYYGAGHPMKPQRIRMTHSLIVSYNLYKYMEVYRPHKSDVNELTLFHDYEYIDFLSSISLENYREFTYQLKRFNVGEATDCPVFDGLFQFQQSCAGASIDGASKLNHHCADICVNWSGGLHHAKMSEASGFCYINDIVLGILELLKYHARVMYIDIDVHHGDGVEEAFYVTHRVMTVSFHKFGDYFPGTGDITDVGVNHGKYYSVNVPLNDGMTDDAFVDLFKVVIDKCVQTYRPGAIIIQCGADSLTGDRLGRFNLTIKGHARCVEHVRSYNIPLLVLGGGGYTIRNVSRCWAYETGVVLNKHHEMPDQISLNDYYDYYAPDFQLHLQPSNIPNYNSPEHLSRIKMKIAENLRHIEHAPGVQFSYVPPDFFNSDIDDESDKNQYELKDDSGGGRAPGTRAKEHSTTHHLRRKNYDDDFFDLSDRDQSIVPY

The first data set deals with MM1.S. In words: Inhibition of histone acetylation in human MM1S cells at 0.2 uM relative to untreated control. The class given is functional.
Conditions: not given; call rule not given here
For the molecule `O=C(CCCCCC(=O)NN/C=C/c1ccccc1Br)NO`, the “fold change (FC)” value was found to be 1.1.
On to `O=C(CCCCC(=O)NN/C=C/c1cc(O)ccc1Br)NO`, for which the “fold change (FC)” value is 1.1.
Same read-out and setting: with `COc1cc(/C=C/NNC(=O)CCCCC(=O)NO)c(Br)cc1O` the figure was 1.2; with `O=C(CCCCCC(=O)NN/C=C/c1cccc(O)c1)NO`, 1.2; with `O=C(CCCCCC(=O)NN/C=C/c1c(O)ccc2ccccc12)NO`, 1.
The same measure, in the same setting: in the case of `O=C(CCCCCCC(=O)NN/C=C/c1cc(O)ccc1O)NO` it was 1.1; in that of `COc1cc(/C=C/NNC(=O)CCCCCC(=O)NO)c(Br)cc1O`, 1; in that of `O=C(CCCCCC(=O)NN/C=C/c1cccnc1Br)NO`, 0.9.
As to `O=C(CCCCC(=O)NN/C=C/c1ccc(O)cc1Br)NO`, the “fold change (FC)” value worked out at 1.1.
On the same count and under the same terms, with `O=C(CCCCCC(=O)NN/C=C/c1cc2c(cc1Br)OCO2)NO` the figure was 1.
Still for that read-out and setting: with `O=C(CCCCCCC(=O)NN/C=C/c1c(O)cc(O)cc1O)NO` the figure was 1.1; with `O=C(CCCCCC(=O)NN/C=C/c1ccc(-n2ccnc2)cc1)NO`, 1; with `O=C(CCCCCC(=O)NN/C=C/c1ccccc1Cl)NO`, 0.9.
The same measure, in the same setting: with `CN(C)c1ccc(/C=C/NNC(=O)CCCCCC(=O)NO)c(O)c1` the figure was 1.2; with `O=C(CCCCCC(=O)NN/C=C/c1cc(O)ccc1Br)NO`, 1.
With `COc1ccc(Br)c(/C=C/NNC(=O)CCCCCC(=O)NO)c1`, the “fold change (FC)” value is recorded as 1.1.

System in the next data set: not listed separately
In words: Growth inhibition of human MM1S cells. The class given is cell-based. To be noted: mm1.s.
Take `O=C(CCCCCC(=O)NN/C=C/c1ccccc1Br)NO`: the Activity entry is listed as “Non-toxic”.
For `O=C(CCCCC(=O)NN/C=C/c1cc(O)ccc1Br)NO`, the Activity entry was “Non-toxic”.
On the same count and under the same terms, in the case of `COc1cc(/C=C/NNC(=O)CCCCC(=O)NO)c(Br)cc1O` it was “Non-toxic”; in that of `O=C(CCCCCC(=O)NN/C=C/c1cccc(O)c1)NO`, “Non-toxic”.
`O=C(CCCCCC(=O)NN/C=C/c1c(O)ccc2ccccc12)NO`: the Activity result is “Non-toxic”.
Still for that read-out and setting: in the case of `O=C(CCCCCCC(=O)NN/C=C/c1cc(O)ccc1O)NO` it was “Non-toxic”; in that of `COc1cc(/C=C/NNC(=O)CCCCCC(=O)NO)c(Br)cc1O`, “Non-toxic”.
Consider `O=C(CCCCCC(=O)NN/C=C/c1cccnc1Br)NO`, for which the Activity result is “Non-toxic”.
Consider `O=C(CCCCC(=O)NN/C=C/c1ccc(O)cc1Br)NO`, for which the Activity result is recorded as “Non-toxic”.
Take `O=C(CCCCCC(=O)NN/C=C/c1cc2c(cc1Br)OCO2)NO`: the Activity entry is recorded as “Non-toxic”.
On to `O=C(CCCCCCC(=O)NN/C=C/c1c(O)cc(O)cc1O)NO`, for which the Activity entry was “Non-toxic”.
Same read-out and setting: with `O=C(CCCCCC(=O)NN/C=C/c1ccc(-n2ccnc2)cc1)NO` the entry was “Non-toxic”.
Same read-out and setting: in the case of `O=C(CCCCCC(=O)NN/C=C/c1ccccc1Cl)NO` it was “Non-toxic”; in that of `CN(C)c1ccc(/C=C/NNC(=O)CCCCCC(=O)NO)c(O)c1`, “Non-toxic”; in that of `O=C(CCCCCC(=O)NN/C=C/c1cc(O)ccc1Br)NO`, “Non-toxic”.
Regarding `COc1ccc(Br)c(/C=C/NNC(=O)CCCCCC(=O)NO)c1`, the Activity entry is on record as “Non-toxic”.

For a further data set, the system named is Plasmodium falciparum. As to the kind of experiment: Antimalarial activity against Plasmodium falciparum 3D7 by [3H]hypoxanthine uptake. The format is functional, organism-based.
Conditions: not given
Consider `Cc1[nH]c2ccccc2c1CCNCc1ccc(/C=C/C(=O)NO)cc1` [PANOBINOSTAT], for which inhibition was half-maximal at 21 nM (IC50). In other words, the double-digit nanomolar range.
The same measure, in the same setting: in the case of `O=C(CCCCCC(=O)NN/C=C/c1ccccc1Br)NO` it was 15 nM.
On the same count and under the same terms, with `O=C(CCCCC(=O)NN/C=C/c1cc(O)ccc1Br)NO` the figure was 30 nM; with `CC(/C=C/C(=O)NO)=C\[C@@H](C)C(=O)c1ccc(N(C)C)cc1` [TRICHOSTATIN], 16 nM; with `COc1cc(/C=C/NNC(=O)CCCCC(=O)NO)c(Br)cc1O`, 498 nM.
In the case of `O=C1CCc2c(ccc3ccccc23)O1` [SPLITOMICIN], the IC50 (usually the midpoint of a concentration-inhibition curve) was above 10000 nM.
Regarding `O=C(CCCCCC(=O)NN/C=C/c1cccc(O)c1)NO`, 99 nM corresponded to half-maximal inhibition (IC50).
Same read-out and setting: in the case of `CCC(=O)CCCCC[C@@H]1NC(=O)[C@H]2CCCCN2C(=O)[C@H]([C@@H](C)CC)NC(=O)[C@H](Cc2cn(OC)c3ccccc23)NC1=O` [APICIDIN] it was 33 nM; in that of `O=C(CCCCCC(=O)NN/C=C/c1c(O)ccc2ccccc12)NO`, 20 nM.
Molecule `O=C(CCCCCCC(=O)NN/C=C/c1cc(O)ccc1O)NO` displayed an IC50 of 142 nM.
Still for that read-out and setting: in the case of `COc1cc(/C=C/NNC(=O)CCCCCC(=O)NO)c(Br)cc1O` it was 47 nM; in that of `Nc1ccccc1NC(=O)c1ccc(CNC(=O)OCc2cccnc2)cc1` [ENTINOSTAT], above 10000 nM.
The molecule `O=C(CCCCCC(=O)NN/C=C/c1cccnc1Br)NO` displayed an IC50 of 22 nM.
The same measure, in the same setting: in the case of `O=C(CCCCC(=O)NN/C=C/c1ccc(O)cc1Br)NO` it was 53 nM.
The same measure, in the same setting: with `O=C(CCCCCC(=O)NN/C=C/c1cc2c(cc1Br)OCO2)NO` the figure was 59 nM; with `O=C(CCCCCCC(=O)NN/C=C/c1c(O)cc(O)cc1O)NO`, 50 nM; with `O=C(CCCCCC(=O)NN/C=C/c1ccc(-n2ccnc2)cc1)NO`, 57 nM.
Same read-out and setting: with `O=C(CCCCCC(=O)NN/C=C/c1ccccc1Cl)NO` the figure was 288 nM; with `CN(C)c1ccc(/C=C/NNC(=O)CCCCCC(=O)NO)c(O)c1`, 24 nM; with `O=C(CCCCCC(=O)NN/C=C/c1cc(O)ccc1Br)NO`, 35 nM.
The molecule `COc1ccc(Br)c(/C=C/NNC(=O)CCCCCC(=O)NO)c1` displayed an IC50 above 500 nM.

Substrate in the next data set: Cc1cc(=O)oc2cc(NC(=O)[C@H](CCCCNC(=O)C(F)(F)F)NC(=O)OC(C)(C)C)ccc12
As to the kind of experiment: (§1) Activity of Plasmodium falciparum HDAC1 expressed in Drosophila melanogaster S2 cells by Michaelis-Menten method.
Conditions: not given
The class given is cell-based. The essentials: (§2)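 pfHDAC-1 cDNA with a C-terminal HPC4 epitope tag was expressed in a stable blasticidin-selected Drosophila S2 pool and purified through the tag. Activity was measured on the acetyl-lysine AMC peptide substrates Ac-Leu-Gly-Lys(Ac)-AMC and Boc-Lys(trifluoroacetyl)-AMC. kcat and apparent Km were obtained by fitting the Michaelis–Menten model to the rate data.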
With B1, the Km (as a rule, the concentration of substrate that gives half-maximal velocity) is given as “Not Active”; the kcat (commonly the number of substrate molecules converted per active site and unit of time at saturation) is “Not Active”.

Substrate in another data set: CC(=O)NCCCC[C@H](NC(=O)CNC(=O)[C@H](CC(C)C)NC(C)=O)C(=O)Nc1ccc2c(C)cc(=O)oc2c1
Described as §1. The class given is cell-based.
Conditions: not given
A digest of the protocol:
as §2
B1: the Km worked out at 30 µM and the kcat was found to be 0.19 s⁻¹.

Another data set has as its target T1, Histone deacetylase (Plasmodium falciparum, UniProt Q9XYC7).
T1 sequence (Q9XYC7 whole entry): B1 chain
As to the kind of experiment: Inhibition of Plasmodium falciparum HDAC1 expressed in Drosophila melanogaster S2 cells. The class given is cell-based.
Conditions: not given
The essentials:
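Recombinant pfHDAC-1 cDNA carrying a C-terminal HPC4 epitope tag was expressed in Drosophila S2 cells. A stable pool was selected with blasticidin after co-transfection, and the enzyme was purified via the HPC4 tag. Substrate characterisation used the fluorogenic peptide Ac-Leu-Gly-Lys(Ac)-AMC, with a Michaelis–Menten fit.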
Take `O=C(CCCCCC(=O)NN/C=C/c1ccccc1Br)NO`: the IC50 worked out at 37 nM.
Still for that read-out and setting: with `O=C(CCCCC(=O)NN/C=C/c1cc(O)ccc1Br)NO` the figure was 89 nM.
Turning to `CC(/C=C/C(=O)NO)=C\[C@@H](C)C(=O)c1ccc(N(C)C)cc1` [TRICHOSTATIN], the IC50 came out at 0.6 nM.
The same measure, in the same setting: in the case of `COc1cc(/C=C/NNC(=O)CCCCC(=O)NO)c(Br)cc1O` it was 59 nM; in that of `O=C1CCc2c(ccc3ccccc23)O1` [SPLITOMICIN], above 10000 nM; in that of `O=C(CCCCCC(=O)NN/C=C/c1cccc(O)c1)NO`, 59 nM.
Take `O=C(CCCCCC(=O)NN/C=C/c1c(O)ccc2ccccc12)NO`: half-maximal inhibition (IC50) was put at 41 nM.
The same measure, in the same setting: with `O=C(CCCCCCC(=O)NN/C=C/c1cc(O)ccc1O)NO` the figure was 110 nM; with `COc1cc(/C=C/NNC(=O)CCCCCC(=O)NO)c(Br)cc1O`, 59 nM.
Same read-out and setting: in the case of `O=C(CCCCCC(=O)NN/C=C/c1cccnc1Br)NO` it was 36 nM; in that of `O=C(CCCCC(=O)NN/C=C/c1ccc(O)cc1Br)NO`, 106 nM.
`O=C(CCCCCC(=O)NN/C=C/c1cc2c(cc1Br)OCO2)NO`: the midpoint of inhibition, the IC50, lay at 20 nM.
On the same count and under the same terms, with `O=C(CCCCCCC(=O)NN/C=C/c1c(O)cc(O)cc1O)NO` the figure was 43 nM; with `O=C(CCCCCC(=O)NN/C=C/c1ccc(-n2ccnc2)cc1)NO`, 15 nM; with `O=C(CCCCCC(=O)NN/C=C/c1ccccc1Cl)NO`, 90 nM.
Still for that read-out and setting: with `CN(C)c1ccc(/C=C/NNC(=O)CCCCCC(=O)NO)c(O)c1` the figure was 37 nM; with `O=C(CCCCCC(=O)NN/C=C/c1cc(O)ccc1Br)NO`, 49 nM; with `COc1ccc(Br)c(/C=C/NNC(=O)CCCCCC(=O)NO)c1`, 22 nM.
